In article PMC12199099 (British Journal of Clinical Pharmacology, 2025):
Values joined by “and” are separate entries in the source; they are usually repeats but may differ in a detail not shown here. Identical values can stand only once.

Legend:
[1] = Population pharmacokinetic; assay type: in vivo, human; details: for geometric mean AUC24h,ss higher in Chinese patients than in White patients / geometric mean C max,ss higher in Chinese patients than in White patients: 100 mg BID, empirical Bayes estimates, Chinese n = 105, White n = 512
Method in brief: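 Pooled plasma acalabrutinib/ACP-5862 data from 14 trials, with China study intensive and sparse schedules, were fitted to the existing model. Parent: two-compartment, five transit compartments. Metabolite: two-compartment, formation fixed at 0.4 CL/F. BOV was on MTT and F1; BSV on clearances and volumes. Race (East Asian vs non-East Asian), PPI, ECOG and health status were tested as proportional shifts. Estimation used NONMEM SAEM/IMP, with BLQ handled by M3.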

R/R MCL = experiment: Exposure-efficacy; assay type: in vivo, human; details: for relationship between exposures and efficacy endpoints (BOR and SPD): Chinese patients with R/R MCL (n = 34), 100 mg BID
Method in brief: (§1)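 Chinese pivotal phase 1/2 study (MCL n = 34; CLL n = 60). Per-patient acalabrutinib, ACP-5862 and total active moiety AUC_24h,ss and C_max,ss were taken from pop-PK post hoc estimates. Total active moiety was adjusted for BTK potency and protein binding. Best overall response was assessed by an independent review committee: CR/PR/SD/PD for MCL, PR/PRL/SD for CLL/SLL. SPD change from baseline was also scored. Analysis was graphical plus logistic regression.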

R/R CLL/SLL = experiment: Exposure-efficacy; assay type: in vivo, human; details: for relationship between exposures and efficacy endpoints (BOR and SPD): Chinese patients with R/R CLL/SLL (n = 60), 100 mg BID
Method in brief: as §1

[2] = humans, cited from earlier work
BTK [3] = details: cited from earlier work
[4] = used for total active concentration; cited from earlier work
[5] = assay type: in vivo, human; details: noncompartmental analysis, patients with intensive PK sampling
Exposure-safety = assay type: in vivo, human
Method in brief: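 Pooled seven studies (six global plus China; n = 476). Endpoints were incidence of grade ≥2 AEs, grade ≥3 AEs, and grade ≥2 AEs of clinical interest occurring in ≥5% of patients (MedDRA v21.1). Post hoc pop-PK steady-state exposures (acalabrutinib AUC_24h,ss primary) were related to AE incidence by graphical plots and logistic regression with 95% CI. Analysis was run for the global and Chinese populations.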

[6] = radio-labelled dose, humans; cited from earlier work
BTK [7] = details: 100 mg BID, clinical pharmacodynamic data; cited from earlier work
[8] = cited from earlier work
[9] = tested on: breast cancer‐resistance protein (BCRP); details: cited from earlier work
CYP3A enzymes = details: cited from earlier work
[10] = cited from earlier work; remark: listed apart in the source
[11] = at a 400 mg daily dose; cited from earlier work
[12] = Chinese R/R MCL, n = 34, 100 mg BID
[13] = Chinese R/R CLL/SLL, n = 60, 100 mg BID

## CC#CC(=O)NCCCC(=O)c1nc(-c2ccc(C(=O)Nc3ccccn3)cc2)c2c(N)nccn12 [ACP‐5862]
[1]
  geometric mean AUC24h,ss higher in Chinese patients than in White patients: 28%
  geometric mean C max,ss higher in Chinese patients than in White patients: 28%
[1]; final model fixed effect
  CLM/F, apparent clearance of metabolite, estimate (RSE %): 21.5 (0.6) L/h
  QM/F, apparent intercompartmental clearance for metabolite, estimate (RSE %): 21.1 (2.9) L/h
  VcM/F, apparent volume of the central compartment for metabolite, estimate (RSE %): 24.3 (1.7) L
  VpM/F, apparent volume of the peripheral compartment for metabolite, estimate (RSE %): 90.9 (1.3) L
[1]; random effect
  BSV CLM/F, estimate (RSE %): 13.2 (18.7) L/h
  BSV QM/F, estimate (RSE %): 62.4 (13.8) L/h
  BSV VcM/F, estimate (RSE %): 37.4 (13.7) L
  BSV VpM/F, estimate (RSE %): 29.3 (18.8) L
R/R MCL
  relationship between exposures and efficacy endpoints (BOR and SPD): flat relationships
R/R CLL/SLL
  relationship between exposures and efficacy endpoints (BOR and SPD): flat relationships
[2]
  mean terminal half‐life: 6.6 h
BTK [3]
  potency for BTK inhibition compared with acalabrutinib: approximately 0.5 fold
[4]
  free fraction (fu): 0.013

## CC#CC(=O)N1CCC[C@H]1c1nc(-c2ccc(C(=O)Nc3ccccn3)cc2)c2c(N)nccn12 [acalabrutinib]
[5]
  AUC higher in Chinese participants than in White patients: 48%
[1]
  geometric mean AUC24h,ss higher in Chinese patients than in White patients: 28%
  geometric mean C max,ss higher in Chinese patients than in White patients: 28%
[1]; covariate analysis
  CL/F higher in healthy participants than in patients with B‐cell malignancies: 64.5%
  Vp/F lower in healthy participants than in patients with B‐cell malignancies: 42.4%
  decrease in CL/F, ECOG performance status ≥2 compared with ECOG ≤1: 12.8%
  reduction of F1 by PPIs: 30.7%
[1]; final model fixed effect
  CL/F, apparent clearance of parent drug, estimate (RSE %): 130.3 (0.4) L/h
  Ka, first‐order absorption rate constant, estimate (RSE %): 1.4 (6.6) h^−1
  MTT, mean transit time, estimate (RSE %): 0.4 (5) h
  Q/F, apparent intercompartmental clearance for parent drug, estimate (RSE %): 19.5 (1.3) L/h
  Vc/F, apparent volume of the central compartment for parent drug, estimate (RSE %): 28.8 (4.5) L
  Vp/F, apparent volume of the peripheral compartment for parent drug, estimate (RSE %): 105.6 (0.7) L
[1]; race covariate
  F higher in East Asian compared with non‐East Asian individuals: 23% and ~ 23%
  Vp/F lower in East Asian compared with non‐East Asian individuals: 38%
[1]; random effect
  BOV F1, between‐occasion variability, estimate (RSE %): 52.9 (1.7)
  BOV MTT, between‐occasion variability, estimate (RSE %): 125 (2.2) h
  BSV CL/F, between‐subject variability, estimate (RSE %): 23.2 (5.6) L/h
  BSV Vc/F, estimate (RSE %): 306 (6.3) L
  BSV Vp/F, estimate (RSE %): 35.9 (6.9) L
[1]; relative change (1 + estimate)
  CL/F_ECOG2+, covariate effect of ECOG on CL/F, estimate (RSE %): −0.128 (43.9)
  CL/F_HEALTHGP, covariate effect of healthy individuals on CL/F, estimate (RSE %): 0.645 (17.1)
  Vp/F_HEALTHGP, covariate effect of healthy individuals on Vp/F, estimate (RSE %): −0.424 (5.9)
R/R MCL; [12]
  best overall response CR, number of patients: 12
  best overall response PD, number of patients: 4
  best overall response PR, number of patients: 16
  best overall response SD, number of patients: 1
R/R MCL
  relationship between exposures and efficacy endpoints (BOR and SPD): flat relationships
R/R CLL/SLL; [13]
  best overall response PR, number of patients: 50
  best overall response PRL, number of patients: 2
  best overall response SD, number of patients: 6
R/R CLL/SLL
  relationship between exposures and efficacy endpoints (BOR and SPD): flat relationships
Exposure-safety; both Chinese patients and the overall population, 100–400 mg daily doses
  relationship of acalabrutinib AUC24h,ss with grade ≥2 or ≥3 adverse events: flat relationship
Exposure-safety; overall population, 100 mg BID
  relationship between acalabrutinib AUC24h,ss and grade ≥3 AEs: flat relationship
Exposure-safety; overall population, logistic regression, daily doses 100 to 400 mg
  relationship between acalabrutinib AUC24h,ss and grade ≥2 and grade ≥3 AEs: no statistically significant relationship
[2]; after oral administration
  median time to peak plasma concentration (T max): 0.75 h
[2]
  absolute bioavailability: 25%
  mean steady‐state volume of distribution (Vss): approximately 34 L
  mean terminal half‐life: 1.4 h
[6]
  dose excreted as unchanged acalabrutinib in urine and faeces: less than 2%
  dose recovered in the faeces: 84%
  dose recovered in the urine: 12%
BTK [7]
  BTK occupancy over 24 h: maximal
[8]
  solubility, pH dependence: solubility decreasing with increasing pH
[9]
  BCRP substrate status: substrate
CYP3A enzymes
  metabolism by CYP3A enzymes into ACP‐5862: predominantly metabolized
[10]
  incidence of atrial fibrillation and haemorrhage compared with ibrutinib: lower incidence
[11]
  maximum tolerated dose: not observed
